# Experimental data from different studies.
# Protocols differ between the studies behind these lines.
# Target: Sodium-dependent dopamine transporter (SLC6A3, Homo sapiens, UniProt Q01959)
SMILES,observed,mode,method,cells,tested at,inhibition [%]
Cc1cc2c(-c3ccco3)cnc(N[C@H]3CCN(C)C[C@@H]3C(=O)NC3CCCCC3)c2[nH]c1=O,cell-free assay,,,,10 µM,8.66
CC(C)Cn1cnc2c(N)nc3ccccc3c21,ligand displacement,,radioligand,,10 µM,25
Fc1ccc(C(OCCN2CCN(CCCc3ccccc3)CC2)c2ccc(F)cc2)cc1,transporter uptake,inhibitor,,HEK293,1 µM,98
COCc1c(-c2cc3cc(C)cc(OC)c3s2)c2c(N)ncnn2c1CN1CCNC(=O)C1,ligand displacement,,radioligand,,10 µM,35
CCN(CC)CCCC[C@H](NC(=O)[C@H](CC(C)C)NC(=O)[C@H](C)NC(=O)[C@H](Cc1ccccc1)NC(=O)c1ccc(C(C)(C)C)cc1)C(=O)N[C@@H](CO)C(=O)OC,ligand displacement,,radioligand,,10 µM,7
COc1ccc(S(=O)(=O)N2CCCCC2)cc1C,ligand displacement,,radioligand,,10 µM,< 30
Clc1ccc2c(C3CCN(CCc4c[nH]c5ccccc45)CC3)c[nH]c2c1,ligand displacement,,radioligand,,10 µM,96
CC(C)N1CCC[C@H]1CNC(=O)c1cn(C2CCCC2)c(=O)c2c1c1ccccc1n2C,ligand displacement,,radioligand,,10 µM,42
CN(CCN1CCC(OC(=O)Nc2ccccc2-c2ccccc2)CC1)C(=O)c1ccc(CN2CCC(C(N)=O)CC2)cc1,ligand displacement,,radioligand,,1 µM,-4
CCCCCCCCCCCC(=O)OC[C@@H](COP(=O)(O)OCCNC(=O)c1ccc(Cn2c(=O)[nH]c3c(N)nc(OCCOC)nc32)cc1)OC(=O)CCCCCCCCCCC,ligand displacement,,radioligand,,10 µM,64
CN1CCN(c2ccnc(NCCc3ccccc3)n2)CC1,cell-free assay,,,,10 µM,98
